≈ marks a conversion by molar mass, not a printed value.
How the values were obtained:
Plasmodium falciparum [1] = assay: In vitro antimalarial activity for Plasmodium falciparum W2; assay type: functional, organism-based
Plasmodium falciparum [2] = assay: In vitro antimalarial activity for Plasmodium falciparum D6; assay type: functional, organism-based
Plasmodium falciparum [3] = assay: In vitro antimalarial activity against Plasmodium falciparum D6 relative to artemisinin; assay type: functional
In short: (§1)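 Relative potency is the artemisinin IC50 divided by the analog IC50, × 100%, with artemisinin set at 100%. Tested in vitro against P. falciparum D-6 or W-2.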

Plasmodium falciparum [4] = assay: In vitro antimalarial activity against Plasmodium falciparum W-2 relative to artemisinin; assay type: functional; in short: as §1
Plasmodium falciparum [5] = assay: In vitro antimalarial activity for Plasmodium falciparum D6; Not active; assay type: functional, organism-based
Plasmodium falciparum [6] = assay: In vitro antimalarial activity for Plasmodium falciparum W2; Not active; assay type: functional, organism-based
Plasmodium falciparum [7] = assay: In vitro antimalarial activity for Plasmodium falciparum D6 in LDH […] assay; assay type: functional, organism-based
In short: (§2)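 In vitro test against P. falciparum D-6 or W-2 using Makler's parasite lactate dehydrogenase (pLDH) assay, which reads out parasite pLDH enzyme activity. Run at the University of Mississippi.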

Plasmodium falciparum [8] = assay: In vitro antimalarial activity for Plasmodium falciparum W2 in LDH […] assay; assay type: functional, organism-based; in short: as §2

SMILES | IC50 (Plasmodium falciparum [1]) [µg/mL] | IC50 (Plasmodium falciparum [2]) [µg/mL] | Relative activity (Plasmodium falciparum [3]) | Relative activity (Plasmodium falciparum [4]) | IC50 (Plasmodium falciparum [5]) | IC50 (Plasmodium falciparum [6]) | IC50 (Plasmodium falciparum [7]) [µg/mL] | IC50 (Plasmodium falciparum [8]) [µg/mL]
C[C@@H]1CC[C@@H]([C@@H](C)CO)[C@@]23CC[C@@](C)(CC[C@@H]12)OO3 | 1.5 (≈ 5.59 µM) | 0.3 (≈ 1.12 µM) |  |  |  |  |  | 
C[C@@H]1CC[C@H]2[C@@H](C)CO[C@@H]3C[C@@]4(C)CC[C@@H]1[C@]32OO4 | 0.00279 (≈ 0.0105 µM) | 0.00287 (≈ 0.0108 µM) | 32 | 16 |  |  |  | 
C[C@@H]1CC[C@@H]([C@@H](C)COCc2ccccc2)[C@@]23C=C[C@@](C)(CC[C@@H]12)OO3 |  |  |  |  | Not Active | Not Active |  | 
C[C@@H]1CC[C@H]2[C@@H](C)CO[C@H]3C[C@]4(C)CC[C@@H]1[C@@]32OO4 | 0.00078 (≈ 0.00293 µM) | 0.00172 (≈ 0.00646 µM) | 53 | 58 |  |  |  | 
COC[C@H](C)[C@@H]1CC[C@@H](C)[C@@H]2CC[C@]3(C)CC[C@@]21OO3 | 0.7 (≈ 2.48 µM) | 0.31 (≈ 1.1 µM) |  |  |  |  |  | 
C[C@@H]1CC[C@@H]([C@@H](C)CO)[C@@]23C=C[C@@](C)(CC[C@@H]12)OO3 |  | 1 (≈ 3.75 µM) |  |  |  | Not Active |  | 
COC[C@H](C)[C@@H]1CC[C@@H](C)[C@@H]2CC[C@]3(C)C=C[C@@]21OO3 |  | 0.92 (≈ 3.28 µM) |  |  |  | Not Active |  | 
C[C@@H]1CC[C@H]2[C@@H](C)C(=O)O[C@@H]3O[C@@]4(C)CC[C@@H]1[C@]32OO4 [ARTEMISININ] | 0.00048 (≈ 0.0017 µM) | 0.00097 (≈ 0.00344 µM) | 100 | 100 |  |  | 0.0014 (≈ 0.00496 µM) | 0.0022 (≈ 0.00779 µM)
C[C@@H]1CC[C@H]2[C@@H](C)C(=O)O[C@@H]3C[C@@]4(C)CC[C@@H]1[C@]32OO4 | 0.0126 (≈ 0.045 µM) | 0.0388 (≈ 0.138 µM) | 23.3 | 11 |  |  | 0.006 (≈ 0.0214 µM) | 0.02 (≈ 0.0713 µM)
C[C@@H]1CC[C@@H]([C@@H](C)COCc2ccccc2)[C@@]23CC[C@@](C)(CC[C@@H]12)OO3 | 0.66 (≈ 1.84 µM) | 0.29 (≈ 0.809 µM) |  |  |  |  |  | 
